Data set [1] has as its system Salmonella typhimurium. Nature of the data set: Antibacterial activity against Salmonella enterica serovar Typhimurium TT16729 at 20 uM to 40 uM. Format: functional, organism-based. The following applies: Salmonella enterica subsp. enterica serovar Typhimurium.
Data set [2] relates to Salmonella typhimurium. Nature of the data set: Antibacterial activity against Salmonella enterica serovar Typhimurium TT16729 assessed as inhibition of SPI1 protein secretion T3SS-mediated invasion in MDCK cells at 20 uM. Format: functional, organism-based. The following applies: Salmonella enterica subsp. enterica serovar Typhimurium. An outline of the steps:
(§1)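 Bacteria grown in LB (overnight, then 1:10 subculture 3 h, 37°C, closed tubes) with compound at 20 µM or DMSO, then seeded on MDCK cells in HEPES-DMEM, MOI 10:1. Gentamicin 50 µg/ml for 45 min; cells lysed at 2 h with 0.5% deoxycholate; invasion = CFU at 2 h / CFU seeded, as percentage of input.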

In data set [3] the test system is Salmonella typhimurium. Nature of the data set: Antibacterial activity against Salmonella enterica serovar Typhimurium TT16729 motility assessed as reduction of swimming zone on soft agar plates at 40 uM. Format: functional, Salmonella enterica subsp. enterica serovar Typhimurium. In short, it runs like this:
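Swimming motility on soft agar (tryptone 10 g/liter, NaCl 5 g/liter, 0.3% agar) prepared 1 day ahead, compound at 40 µM final; 20 µl overnight culture inoculated into agar; zone diameter read after 8 h at 37°C.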

A further data set deals with MDCK. Nature of the data set: Cytotoxicity against MDCK cells at 20 uM to 40 uM. The following applies: dog. Format: cell-based, Canis lupus familiaris.
The subject of data set [4] is Salmonella typhimurium. Nature of the data set: Inhibition of Salmonella enterica serovar Typhimurium TT16729 invasion in MDCK cells at 20 uM by gentamycin protection assay. Format: functional, organism-based. The following applies: Salmonella enterica subsp. enterica serovar Typhimurium. An outline of the steps: as §1
Data set [5] deals with Salmonella typhimurium. Nature of the data set: Antibacterial activity against Salmonella enterica serovar Typhimurium TT16729 expressing SPI1 effector protein assessed as localization of SipB-beta-lactamase fusion protein in osmotic shock sample at 20 uM by immunoblotting. The following applies: Salmonella enterica subsp. enterica serovar Typhimurium. Format: functional, organism-based. On the technique in general: Immunoblotting shows a protein as a band on a membrane.

Data set [6] has as its system Salmonella typhimurium. Nature of the data set: Antibacterial activity against Salmonella enterica serovar Typhimurium TT16729 assessed as decrease in transcription of lacZ-sipC at 40 uM. Format: functional, organism-based. The following applies: Salmonella enterica subsp. enterica serovar Typhimurium.
Data set [7] has as its system Salmonella typhimurium. Briefly: Antibacterial activity against Salmonella enterica serovar Typhimurium TT16729 expressing SPI1 effector protein assessed as increase in beta-lactamase activity in cytosolic fraction at 20 uM by immunoblotting. Format: functional, organism-based. The following applies: Salmonella enterica subsp. enterica serovar Typhimurium. In short, it runs like this:
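TT16729 carrying pAUN-1 (SipB–β-lactamase fusion) grown to invasiveness in kanamycin LB, then 2 h in DMEM with kanamycin, L-glutamine and HEPES; compound 20 µM in all steps, DMSO control. Cells lysed (freeze-thaw, lysozyme 1 mg/ml 1 h 4°C, sonication), 5,000 x g clearing, then 50,000 x g 1 h. Cytosolic fraction assayed by nitrocefin (50 µg/ml, PBS) cleavage at A486, per min per OD600 or µg protein.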

In the next data set the test system is RAW264.7. Briefly: Effect on nitric oxide production in mouse RAW264.7 cells. Format: functional, cell-based.
In data set [8] the test system is Salmonella typhimurium. Nature of the data set: Antibacterial activity against Salmonella enterica serovar Typhimurium TT16729 in mouse RAW264.7 cells assessed as reduction of intracellular bacterial replication at 40 uM after 16 hrs. Format: functional, organism-based. The following applies: Salmonella enterica subsp. enterica serovar Typhimurium. An outline of the steps: (§2)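 RAW264.7 cells in RPMI/10% FBS infected at MOI 10:1 with LB-agar-grown, mouse-serum-opsonized bacteria; gentamicin 50 µg/ml for 45 min, then 10 µg/ml. Compound added to killing and maintenance media from 1 h postinfection onward. Hypotonic lysis at 2 and 16 h; growth yield = CFU 16 h / CFU 2 h.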

For data set [9], the system named is Salmonella typhimurium. Nature of the data set: Antibacterial activity against Salmonella enterica serovar Typhimurium TT16729 assessed as decrease in transcription of lacZ-prgH at 40 uM. The following applies: Salmonella enterica subsp. enterica serovar Typhimurium. Format: functional, organism-based.
The test system of data set [10] is Salmonella typhimurium. Nature of the data set: Antibacterial activity against Salmonella enterica serovar Typhimurium 14028 in mouse RAW264.7 cells assessed as reduction of intracellular bacterial replication at 40 uM after 16 hrs. Format: functional, organism-based. The following applies: Salmonella enterica subsp. enterica serovar Typhimurium. An outline of the steps: as §2

Data set [11] has as its system Salmonella typhimurium. Nature of the data set: Antibacterial activity against Salmonella enterica serovar Typhimurium 14028 assessed as inhibition of sseJ-HA fusion protein secretion by immunoblotting. The following applies: Salmonella enterica subsp. enterica serovar Typhimurium.
In data set [12] the test system is Salmonella typhimurium. Briefly: Antibacterial activity against Salmonella enterica serovar Typhimurium 14028 assessed as reduction in sseJ-HA fusion protein secretion in hexadecane extracted fraction at 20 and 40 uM by immunoblotting. Format: functional, organism-based. The following applies: Salmonella enterica subsp. enterica serovar Typhimurium. An outline of the steps: (§3)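 Strain 14028 grown overnight in low-pH minimal medium MM5.8 (SPI2-inducing) with compound or DMSO control; whole cells, hexadecane-extractable fraction and cell-free supernatant separated, volumes normalized by OD600, supernatant proteins TCA-precipitated; SseJ-HA detected by immunoblot on 12% SDS-PAGE with anti-HA monoclonal antibody (1:1,000) and chemiluminescence.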

Data set [13] deals with Salmonella typhimurium. Nature of the data set: Antibacterial activity against Salmonella enterica serovar Typhimurium TT16729 assessed as decrease in transcription of lacZ-hilA at 40 uM. Format: functional, organism-based. The following applies: Salmonella enterica subsp. enterica serovar Typhimurium.
The test system of data set [14] is Salmonella typhimurium. Briefly: Antibacterial activity against Salmonella enterica serovar Typhimurium TT16729 in mouse RAW264.7 cells assessed as increase in nitric oxide level at 40 uM after 16 hrs. Format: functional, organism-based. The following applies: Salmonella enterica subsp. enterica serovar Typhimurium. An outline of the steps:
(§4)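 Opsonized bacteria infect RAW264.7 macrophages (MOI 10:1, gentamicin protection); compound or DMSO present in media from 1 h postinfection. Nitrite accumulated in culture medium at 16 h postinfection measured with Griess reagent (OD525), converted to µM against sodium nitrite standards.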

Data set [15] relates to Salmonella typhimurium. Nature of the data set: Antibacterial activity against Salmonella enterica serovar Typhimurium 14028 in mouse RAW264.7 cells assessed as increase in nitric oxide level at 40 uM after 16 hrs. Format: functional, organism-based. The following applies: Salmonella enterica subsp. enterica serovar Typhimurium. In short, it runs like this:
as §4

In data set [16] the test system is Salmonella typhimurium. Briefly: Antibacterial activity against Salmonella enterica serovar Typhimurium 14028 assessed as increase in sseJ-HA fusion protein secretion in bacterial cell containing fraction at 20 and 40 uM by immunoblotting. Format: functional, organism-based. The following applies: Salmonella enterica subsp. enterica serovar Typhimurium. An outline of the steps: as §3

Data set [17] concerns Salmonella typhimurium. Nature of the data set: Antibacterial activity against Salmonella enterica serovar Typhimurium TT16729 assessed as decrease in spvA-lacZ expression at 40 uM. Format: functional, organism-based. The following applies: Salmonella enterica subsp. enterica serovar Typhimurium.
The test system of data set [18] is Salmonella typhimurium. Briefly: Antibacterial activity against Salmonella enterica serovar Typhimurium TT16729 assessed as reduction in expression of bacterial cell bound flagellin at 40 uM by SDS-PAGE. The following applies: Salmonella enterica subsp. enterica serovar Typhimurium. Format: functional, organism-based. An outline of the steps: (§5)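 Bacteria grown 16–18 h in LB with compound (40 or 80 µM) or DMSO; flagellin released by 150 mM NaCl/10 mM HCl for 5 min at room temperature, bacteria removed by centrifugation, supernatant proteins TCA-precipitated and run on 9% SDS-PAGE; loading normalized by OD600.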

Data set [19] relates to Salmonella typhimurium. Nature of the data set: Antibacterial activity against Salmonella enterica serovar Typhimurium TT16729 assessed as reduction in expression of bacterial cell bound flagellin at 80 uM by SDS-PAGE. The following applies: Salmonella enterica subsp. enterica serovar Typhimurium. Format: functional, organism-based. In short, it runs like this: as §5
Data set [20] deals with Salmonella typhimurium. Nature of the data set: Antibacterial activity against Salmonella enterica serovar Typhimurium 14028 in mouse RAW264.7 cells assessed as reduction of nitric oxide level at 40 uM after 16 hrs. Format: functional, organism-based. The following applies: Salmonella enterica subsp. enterica serovar Typhimurium. In short, it runs like this: as §4
Data set [21] concerns Salmonella typhimurium. Briefly: Antibacterial activity against Salmonella enterica serovar Typhimurium TT16729 in mouse RAW264.7 cells assessed as increase in intracellular bacterial replication at 40 uM after 16 hrs. Format: functional, organism-based. The following applies: Salmonella enterica subsp. enterica serovar Typhimurium. An outline of the steps: as §2
The test system of data set [22] is Salmonella typhimurium. Nature of the data set: Antibacterial activity against Salmonella enterica serovar Typhimurium TT16729 infected mouse RAW264.7 cells assessed as increase in nitric oxide level at 40 uM after 16 hrs in presence of tetracyclin. Format: functional, organism-based. The following applies: Salmonella enterica subsp. enterica serovar Typhimurium. In short, it runs like this:
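RAW264.7 cells infected with opsonized strain TT16729 (MOI 10:1, gentamicin protection), compound in medium from 1 h postinfection; bacterial protein synthesis blocked with tetracycline at 2 h postinfection. Medium nitrite measured at 16 h by Griess reagent (OD525) against sodium nitrite standards.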

The source made the active and inactive calls. The rule behind the calls is not given here.

For `O=C(N/N=C/c1cc(Cl)cc(Cl)c1O)c1ccccc1`, the result in the data set with Salmonella typhimurium [1] was inactive. Besides, the result in the data set on Salmonella typhimurium [2] and in the data set on Salmonella typhimurium [4] was Active. Moreover, the results for the Activity with Salmonella typhimurium [3] and with MDCK were 2.7 cm and “Non-toxic”, respectively.

For `O=C(N/N=C/c1ccc(O)c(O)c1O)c1ccco1`, in the data set with Salmonella typhimurium [1], the result was inactive. Besides, the outcome with Salmonella typhimurium [2] and with Salmonella typhimurium [4] was Active. The Activity in the data set on Salmonella typhimurium [3] is listed as 2.9 cm; in the data set with MDCK, “Non-toxic”.

As to `O=C(N/N=C/c1cc(Br)cc(Br)c1O)c1ccc([N+](=O)[O-])cc1`, in the data set on Salmonella typhimurium [1], the result was inactive. Further, the outcome with Salmonella typhimurium [2] and with Salmonella typhimurium [4] was Active. For the same molecule, the Activity in the data set on Salmonella typhimurium [3] is reported as 2.9 cm; with MDCK, “Non-toxic”.

With `O=C(N/N=C/c1cc(Br)cc(Br)c1O)c1cccnc1`, the outcome in the data set on Salmonella typhimurium [1], in the data set on Salmonella typhimurium [5], in the data set with RAW264.7 and in the data set with Salmonella typhimurium [16] was inactive. In addition, the outcome with Salmonella typhimurium [6], in the data set with Salmonella typhimurium [7], in the data set with Salmonella typhimurium [2], in the data set on Salmonella typhimurium [8], in the data set with Salmonella typhimurium [9] and in the data set with Salmonella typhimurium [10] was Active. Besides, the result in the data set with Salmonella typhimurium [11], in the data set on Salmonella typhimurium [12], in the data set on Salmonella typhimurium [4], with Salmonella typhimurium [13], in the data set on Salmonella typhimurium [14] and in the data set on Salmonella typhimurium [15] was Active. Further, the result with Salmonella typhimurium [17] was Active. For the same molecule, the Activity in the data set on Salmonella typhimurium [3] is 2.7 cm; in the data set with MDCK it was “Non-toxic”.

As for `O=C(N/N=C/c1cc(Br)ccc1O)c1cccnc1`, the result in the data set on Salmonella typhimurium [1] was inactive. Further, the result in the data set with Salmonella typhimurium [18], with Salmonella typhimurium [2] and in the data set on Salmonella typhimurium [4] was Active. Besides, the Activity with Salmonella typhimurium [3] is on record as 2.4 cm; in the data set on MDCK, “Non-toxic”.

For the molecule `CCOc1cccc(/C=N/NC(=O)C(N)=O)c1O`, the outcome with Salmonella typhimurium [1] and with Salmonella typhimurium [19] was inactive. Besides, the result in the data set with Salmonella typhimurium [2] and with Salmonella typhimurium [4] was Active. The Activity with Salmonella typhimurium [3] is 2.7 cm; in the data set with MDCK, “Non-toxic”.

As for `NC(=O)C(=O)N/N=C/c1cc(Br)ccc1O`, in the data set on Salmonella typhimurium [1], the result was inactive. For the same molecule, the result in the data set on Salmonella typhimurium [18], in the data set with Salmonella typhimurium [2], in the data set on Salmonella typhimurium [19] and in the data set on Salmonella typhimurium [4] was Active. Also, the results for the Activity in the data set with Salmonella typhimurium [3] and in the data set with MDCK were 1.7 cm and “Non-toxic”, respectively.

`O=C(N/N=C/c1c(O)ccc2ccccc12)c1ccc(Cl)cc1`: the result in the data set on Salmonella typhimurium [1], in the data set with RAW264.7 and with Salmonella typhimurium [16] was inactive. Besides, the outcome in the data set with Salmonella typhimurium [20], with Salmonella typhimurium [21], in the data set on Salmonella typhimurium [2], in the data set on Salmonella typhimurium [11], with Salmonella typhimurium [22] and in the data set on Salmonella typhimurium [12] was Active. Also, the result in the data set on Salmonella typhimurium [4] was Active. In addition, the Activity was 3.1 cm in the data set on Salmonella typhimurium [3] and “Non-toxic” with MDCK.

For `O=C(N/N=C/c1ccc(O)c(O)c1O)c1ccccc1`, the result in the data set with Salmonella typhimurium [1] was inactive. In addition, the outcome in the data set on Salmonella typhimurium [2] and in the data set on Salmonella typhimurium [4] was Active. For the same molecule, the Activity with Salmonella typhimurium [3] is 3.3 cm; in the data set with MDCK it was “Non-toxic”.

The values are drawn from ChEMBL document CHEMBL1155175, “Salicylidene acylhydrazides that affect type III protein secretion in Salmonella enterica serovar typhimurium” (Antimicrob Agents Chemother, 2007).
